In ChEMBL document CHEMBL1140701, “Synthesis, conformational analysis, and biological evaluation of 1-hexylindolactam-V10 as a selective activator for novel protein kinase C isozymes” (J Med Chem, 2008):
Activity calls are given as the source filed them. The rule behind the calls is not given here.

How the values were obtained:
[1] = target: T1, Protein kinase C alpha type (Homo sapiens, UniProt P17252); test: Displacement of [3H]PDBu from PKCalpha C1A domain
How it was run: (§1)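 [3H]PDBu (20 nM, 16.3 Ci/mmol) competition binding with synthetic PKC C1 peptides (10–40 nM) in 50 mM Tris-maleate pH 7.4 at 4 °C, with 50 µg/mL phosphatidylserine, 3 mg/mL bovine γ-globulin and varied inhibitor concentrations. IC50 is the concentration giving 50% inhibition of specific binding. Ki derived by the Sharkey–Blumberg method. SD from at least two separate experiments.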

[2] = target: T1, Protein kinase C alpha type; test: Displacement of [3H]PDBu from PKCalpha C1B domain; how it was run: as §1
[3] = target: T2, Protein kinase C beta type (Homo sapiens, UniProt P05771); test: Displacement of [3H]PDBu from PKCbeta C1A domain; how it was run: as §1
Target sequence in this assay (P05771 whole entry, the tested form may be a part): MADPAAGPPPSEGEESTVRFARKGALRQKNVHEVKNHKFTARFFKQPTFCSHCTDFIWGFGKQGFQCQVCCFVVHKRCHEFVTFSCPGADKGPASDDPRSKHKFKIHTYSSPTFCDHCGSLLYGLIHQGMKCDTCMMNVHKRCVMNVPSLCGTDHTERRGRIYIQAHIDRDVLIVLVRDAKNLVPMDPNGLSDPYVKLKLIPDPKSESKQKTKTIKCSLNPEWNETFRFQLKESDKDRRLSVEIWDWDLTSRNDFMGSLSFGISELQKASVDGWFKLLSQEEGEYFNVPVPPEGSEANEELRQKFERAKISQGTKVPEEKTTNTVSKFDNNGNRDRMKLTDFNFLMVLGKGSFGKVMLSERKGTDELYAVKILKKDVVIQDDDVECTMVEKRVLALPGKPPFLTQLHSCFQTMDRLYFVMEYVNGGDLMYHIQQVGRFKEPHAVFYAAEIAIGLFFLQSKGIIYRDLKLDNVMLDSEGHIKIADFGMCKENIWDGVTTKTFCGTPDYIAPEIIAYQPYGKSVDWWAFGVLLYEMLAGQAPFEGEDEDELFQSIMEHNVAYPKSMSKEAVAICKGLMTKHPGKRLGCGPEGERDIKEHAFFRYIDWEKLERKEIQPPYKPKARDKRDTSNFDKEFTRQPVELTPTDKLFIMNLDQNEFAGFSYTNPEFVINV

[4] = target: T2, Protein kinase C beta type; test: Displacement of [3H]PDBu from PKCbeta C1B domain; how it was run: as §1
Target sequence in this assay (P05771 whole entry, the tested form may be a part): as above

[5] = target: T3, Protein kinase C gamma type (Homo sapiens, UniProt P05129); test: Displacement of [3H]PDBu from PKCgamma C1A domain; how it was run: as §1
[6] = target: T3, Protein kinase C gamma type; test: Displacement of [3H]PDBu from PKCgamma C1B domain; how it was run: as §1
[7] = target: Protein kinase C delta type (Homo sapiens, UniProt Q05655); test: Displacement of [3H]PDBu from PKCdelta C1B domain; how it was run: as §1
Chain of Protein kinase C delta type (Q05655 whole entry, the tested form may be a part): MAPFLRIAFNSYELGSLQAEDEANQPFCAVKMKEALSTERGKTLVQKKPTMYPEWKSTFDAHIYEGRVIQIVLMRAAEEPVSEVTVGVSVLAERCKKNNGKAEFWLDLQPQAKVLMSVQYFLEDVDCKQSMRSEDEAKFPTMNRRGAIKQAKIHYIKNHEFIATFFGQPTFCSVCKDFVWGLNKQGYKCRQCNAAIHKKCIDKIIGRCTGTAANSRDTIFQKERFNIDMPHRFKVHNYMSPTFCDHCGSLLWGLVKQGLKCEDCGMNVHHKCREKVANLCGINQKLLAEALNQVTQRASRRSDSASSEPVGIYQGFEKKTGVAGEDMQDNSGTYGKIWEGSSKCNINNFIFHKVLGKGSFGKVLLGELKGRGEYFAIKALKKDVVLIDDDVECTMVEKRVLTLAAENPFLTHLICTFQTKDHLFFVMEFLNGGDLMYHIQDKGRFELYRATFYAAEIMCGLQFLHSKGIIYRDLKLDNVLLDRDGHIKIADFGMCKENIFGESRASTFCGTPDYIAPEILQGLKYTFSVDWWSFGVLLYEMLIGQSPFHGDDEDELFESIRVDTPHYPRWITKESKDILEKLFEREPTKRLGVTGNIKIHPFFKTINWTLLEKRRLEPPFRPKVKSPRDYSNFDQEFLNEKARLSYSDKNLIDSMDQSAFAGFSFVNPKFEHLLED

[8] = target: T4, Protein kinase C epsilon type (Homo sapiens, UniProt Q02156); test: Displacement of [3H]PDBu from PKCepsilon C1B domain
T4 sequence (Q02156 whole entry): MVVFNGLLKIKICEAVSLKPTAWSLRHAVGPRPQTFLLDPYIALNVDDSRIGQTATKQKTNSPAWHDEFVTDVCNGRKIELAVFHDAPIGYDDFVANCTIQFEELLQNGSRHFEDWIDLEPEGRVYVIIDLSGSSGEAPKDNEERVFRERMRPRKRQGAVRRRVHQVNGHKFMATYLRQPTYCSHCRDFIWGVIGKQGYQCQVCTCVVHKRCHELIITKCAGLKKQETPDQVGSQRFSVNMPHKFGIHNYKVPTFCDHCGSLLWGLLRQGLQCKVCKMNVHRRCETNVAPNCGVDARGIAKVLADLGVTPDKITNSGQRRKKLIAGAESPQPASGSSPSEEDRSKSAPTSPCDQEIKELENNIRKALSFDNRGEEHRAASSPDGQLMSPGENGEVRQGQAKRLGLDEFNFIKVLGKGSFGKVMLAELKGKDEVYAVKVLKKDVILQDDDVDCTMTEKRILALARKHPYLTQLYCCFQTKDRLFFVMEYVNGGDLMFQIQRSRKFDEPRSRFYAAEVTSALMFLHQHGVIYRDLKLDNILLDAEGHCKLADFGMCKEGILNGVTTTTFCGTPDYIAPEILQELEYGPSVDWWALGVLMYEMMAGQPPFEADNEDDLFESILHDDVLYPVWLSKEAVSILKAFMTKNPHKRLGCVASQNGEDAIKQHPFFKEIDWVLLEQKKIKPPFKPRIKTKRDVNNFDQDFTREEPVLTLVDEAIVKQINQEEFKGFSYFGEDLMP
How it was run: (§2)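 Synthetic PKC C1 peptides (10–40 nM; about 3 nM properly folded, estimated from earlier Scatchard Bmax) were incubated with 20 nM [3H]PDBu (16.3 Ci/mmol) in 50 mM Tris-maleate (pH 7.4 at 4 °C). The mix also held 50 µg/mL 1,2-dioleoyl-sn-glycero-3-phospho-L-serine, 3 mg/mL bovine γ-globulin and varied inhibitor. IC50 came from probit analysis and Ki from the Sharkey–Blumberg method.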

[9] = target: Protein kinase C eta type (Homo sapiens, UniProt P24723); test: Displacement of [3H]PDBu from PKCeta C1B domain; how it was run: as §2
Chain of Protein kinase C eta type (P24723 whole entry, the tested form may be a part): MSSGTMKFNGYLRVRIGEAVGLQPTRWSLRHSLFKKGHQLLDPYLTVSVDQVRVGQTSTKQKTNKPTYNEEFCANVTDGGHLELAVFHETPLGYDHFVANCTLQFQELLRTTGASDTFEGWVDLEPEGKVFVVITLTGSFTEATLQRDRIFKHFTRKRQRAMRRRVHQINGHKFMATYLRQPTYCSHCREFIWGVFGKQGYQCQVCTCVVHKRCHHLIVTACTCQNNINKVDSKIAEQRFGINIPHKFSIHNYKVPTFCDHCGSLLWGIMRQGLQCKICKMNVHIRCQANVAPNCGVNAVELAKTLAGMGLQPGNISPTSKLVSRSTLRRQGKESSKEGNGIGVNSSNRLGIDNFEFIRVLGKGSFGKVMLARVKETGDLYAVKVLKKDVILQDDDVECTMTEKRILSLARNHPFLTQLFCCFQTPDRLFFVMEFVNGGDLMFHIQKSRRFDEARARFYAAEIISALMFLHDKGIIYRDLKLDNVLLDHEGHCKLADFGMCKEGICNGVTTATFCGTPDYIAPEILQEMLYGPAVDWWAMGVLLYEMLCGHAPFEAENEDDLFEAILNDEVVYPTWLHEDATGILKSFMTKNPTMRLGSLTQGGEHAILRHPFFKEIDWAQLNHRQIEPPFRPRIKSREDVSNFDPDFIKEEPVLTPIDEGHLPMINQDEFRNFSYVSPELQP

[10] = target: Protein kinase C theta type (Homo sapiens, UniProt Q04759); test: Displacement of [3H]PDBu from PKCtheta C1B domain; how it was run: as §2
Chain of Protein kinase C theta type (Q04759 whole entry, the tested form may be a part): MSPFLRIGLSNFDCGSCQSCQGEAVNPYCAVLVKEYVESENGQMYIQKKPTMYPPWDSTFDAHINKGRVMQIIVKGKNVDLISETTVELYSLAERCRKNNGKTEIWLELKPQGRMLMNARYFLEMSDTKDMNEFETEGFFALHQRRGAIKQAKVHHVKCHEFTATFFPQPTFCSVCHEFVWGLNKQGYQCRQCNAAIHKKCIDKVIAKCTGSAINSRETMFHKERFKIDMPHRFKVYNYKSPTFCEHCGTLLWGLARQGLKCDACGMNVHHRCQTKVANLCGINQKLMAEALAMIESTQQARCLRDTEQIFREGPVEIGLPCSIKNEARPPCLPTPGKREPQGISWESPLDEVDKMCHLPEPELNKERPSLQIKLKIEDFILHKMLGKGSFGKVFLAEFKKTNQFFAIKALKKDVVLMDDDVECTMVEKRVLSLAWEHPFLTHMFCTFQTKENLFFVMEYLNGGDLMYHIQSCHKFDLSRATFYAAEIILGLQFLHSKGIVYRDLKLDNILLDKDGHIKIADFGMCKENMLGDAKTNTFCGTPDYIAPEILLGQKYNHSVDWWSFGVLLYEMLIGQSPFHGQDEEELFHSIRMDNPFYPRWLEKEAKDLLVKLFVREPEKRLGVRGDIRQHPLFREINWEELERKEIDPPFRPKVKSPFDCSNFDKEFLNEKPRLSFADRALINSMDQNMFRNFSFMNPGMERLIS

[11] = Displacement of [3H]PDBu from PKCdelta C1B P11dfP mutant; how it was run: as §1
[12] = Displacement of [3H]PDBu from PKCgamma C1A P11dfP mutant; how it was run: as §1
[13] = Selectivity ratio of PKCdelta C1B domain over PKCdelta C1B P11dfP mutant
[14] = Selectivity ratio of PKCgamma C1A domain over PKCgamma C1A P11dfP mutant
[15] = target: T2, Protein kinase C beta type; test: Displacement of [3H]PDBu from PKCbeta C1A domain at 10 uM
How it was run: (§3)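 Competition for specific [3H]PDBu (20 nM, 16.3 Ci/mmol) binding to C1 peptide (10–40 nM) was tested with a single 10 µM competitor. The buffer was 50 mM Tris-maleate (pH 7.4 at 4 °C) with 50 µg/mL dioleoylphosphatidylserine and 3 mg/mL bovine γ-globulin.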
Target sequence in this assay (P05771 2-671 limits assumed): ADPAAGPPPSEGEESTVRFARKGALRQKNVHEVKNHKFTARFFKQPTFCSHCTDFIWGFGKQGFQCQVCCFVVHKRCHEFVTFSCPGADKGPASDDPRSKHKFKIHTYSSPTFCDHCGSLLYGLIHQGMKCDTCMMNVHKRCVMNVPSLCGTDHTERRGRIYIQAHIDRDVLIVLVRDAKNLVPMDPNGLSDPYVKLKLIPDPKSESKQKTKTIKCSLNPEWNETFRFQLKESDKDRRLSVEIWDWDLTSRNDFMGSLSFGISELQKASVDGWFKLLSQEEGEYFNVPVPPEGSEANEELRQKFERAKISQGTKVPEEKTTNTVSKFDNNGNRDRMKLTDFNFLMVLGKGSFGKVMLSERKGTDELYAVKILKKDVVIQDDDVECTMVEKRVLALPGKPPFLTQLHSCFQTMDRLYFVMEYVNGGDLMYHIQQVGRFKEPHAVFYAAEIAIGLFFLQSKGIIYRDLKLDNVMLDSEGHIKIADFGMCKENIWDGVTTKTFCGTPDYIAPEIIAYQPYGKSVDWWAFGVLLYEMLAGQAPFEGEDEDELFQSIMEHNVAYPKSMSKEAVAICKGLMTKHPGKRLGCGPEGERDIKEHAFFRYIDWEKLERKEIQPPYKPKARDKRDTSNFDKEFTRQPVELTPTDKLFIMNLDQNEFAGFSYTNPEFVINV

[16] = target: T2, Protein kinase C beta type; test: Displacement of [3H]PDBu from PKCbeta C1B domain at 10 uM; how it was run: as §3
Target sequence in this assay (P05771 2-671 limits assumed): as above

| Compound | Ki [1] [nM] | Ki [2] [nM] | Ki [3] [nM] | Ki [4] [nM] | Ki [5] [nM] | Ki [6] [nM] | Ki [7] [nM] | Ki [8] [nM] | Ki [9] [nM] | Ki [10] [nM] | Ki [11] [nM] | Ki [12] [nM] | Ratio Ki [13] | Ratio Ki [14] | Activity [15] | Activity [16] |
| --- | --- | --- | --- | --- | --- | --- | --- | --- | --- | --- | --- | --- | --- | --- | --- | --- |
| CCCCCCn1cc2c3c(cccc31)N(C)[C@@H](C(C)C)C(=O)N[C@H](CO)C2 | 5.8 | 43 | 9.8 | 11 | 15 | 39 | 0.46 | 0.47 | 0.34 | 1.4 | 3.7 | 71 | 8 | 4.7 | – | – |
| CCCCCCn1c(Br)c2c3c(cccc31)N(C)[C@@H](C(C)C)C(=O)N[C@H](CO)CC2 | – | – | – | – | – | – | – | – | – | – | – | – | – | – | inactive | inactive |
| CC(C)[C@H]1C(=O)N[C@H](CO)Cc2c[nH]c3cccc(c23)N1C [INDOLACTUM] | 21 | – | 19 | – | 89 | 59 | 11 | – | – | – | 130 | 690 | 11.8 | 7.8 | – | – |
| CC(C)[C@H]1C(=O)N[C@H](CO)Cc2ccccc2N1C | – | – | – | – | 3100 | – | 410 | – | – | – | 436 | 2500 | 1.1 | 0.8 | – | – |
| CCCCCCn1cc2c3c(c(Cl)ccc31)N(C)[C@@H](C(C)C)C(=O)N[C@H](CO)CC2 | – | – | – | – | – | – | – | – | – | – | – | – | – | – | inactive | inactive |
| CCCCCCn1cc2c3c(cccc31)N(C)[C@@H](C(C)C)C(=O)N[C@H](CO)CC2 | 6700 | > 10000 | 9200 | 440 | 11000 | 420 | 15 | 29 | 25 | 12 | 120 | 14000 | 8 | 1.3 | – | – |
